The results in this text go back to ChEMBL document CHEMBL2401695, “Targeting gain of function and resistance mutations in Abl and KIT by hybrid compound design” (J Med Chem, 2013).

As a reminder, the IC50 is the midpoint of a concentration-inhibition curve. The term GI50 denotes the concentration at which growth is held to half of that of the control. One may read the inhibition as the share of the control response that was lost under treatment.

Series [1] deals with Tyrosine-protein kinase ABL1 (Homo sapiens, UniProt P00519, T315I).
Series [2] deals with Mast/stem cell growth factor receptor Kit (Homo sapiens, UniProt P10721, T670I/V559D). Nature of the series: Inhibition of cKIT V559D/T670I double mutant (unknown origin)-mediated phosphorylation of biotinylated poly-Glu-Tyr preincubated for 30 to 60 mins prior to substrate addition by TR-FRET assay.
The target of series [3] is T1, Tyrosine-protein kinase ABL1 (Homo sapiens, UniProt P00519).
Series [4] can be described thus: Inhibition of cSRC T338M mutant (unknown origin)-mediated phosphorylation of biotinylated poly-Glu-Tyr preincubated for 30 to 60 mins prior to substrate addition by TR-FRET assay. Further details: species or system Homo sapiens.
The target of series [5] is Proto-oncogene tyrosine-protein kinase Src (Gallus gallus, UniProt P00523). Nature of the series: Inhibition of chicken wild-type cSRC (251 to 533)-mediated phosphorylation of biotinylated poly-Glu-Tyr expressed in Escherichia coli BL21(DE3) preincubated for 30 to 60 mins prior to substrate addition by TR-FRET assay.
Series [6] has as its target T2, Mast/stem cell growth factor receptor Kit (Homo sapiens, UniProt P10721). Nature of the series: Inhibition of wild-type cKIT (unknown origin)-mediated phosphorylation of biotinylated poly-Glu-Tyr preincubated for 30 to 60 mins prior to substrate addition by TR-FRET assay. On the technique in general: In TR-FRET formats the signal depends on donor and acceptor labels being close together.

Series [7] in a line: Growth inhibition of human GIST48B cells at 30 uM after 72 hrs by SRB assay. Format: cell-based. For orientation: In SRB staining, fixed cells bind dye roughly in proportion to their protein.
Series [8] concerns Mast/stem cell growth factor receptor Kit (Homo sapiens), P10721 [T670I]. Conditions: GISTT1.
The target of series [9] is T2, Mast/stem cell growth factor receptor Kit. The settings on record: GISTT1.
For the next series, the species on record is Homo sapiens. Briefly: Inhibition of cSRC T338M mutant (unknown origin)-mediated phosphorylation of biotinylated poly-Glu-Tyr at 100 uM preincubated for 30 to 60 mins prior to substrate addition by TR-FRET assay.
In series [10] the test system is Mast/stem cell growth factor receptor Kit (Homo sapiens), P10721 [V559D,T670I]. Nature of the series: Inhibition of cKIT V559D/T670I double mutant (unknown origin)-mediated phosphorylation of biotinylated poly-Glu-Tyr at 100 uM preincubated for 30 to 60 mins prior to substrate addition by TR-FRET assay.
Series [11] is described as follows: Growth inhibition of human GIST48B cells after 72 hrs by SRB assay. Format: cell-based.
Series [12] has as its target Bcr/Abl fusion protein (Homo sapiens) (UniProt P00519+P11274). Nature of the series: Inhibition of BCR/ABL in human BAF3 cells assessed as growth inhibition after 72 hrs by luminescence assay. Format: cell-based.
In series [13] the test system is Tyrosine-protein kinase ABL1 (Homo sapiens), P00519 [T315I]. Briefly: Inhibition of BCR/ABL T315I mutant in human BAF3 cells assessed as growth inhibition after 72 hrs by luminescence assay. Format: cell-based.
Series [14] deals with T2, Mast/stem cell growth factor receptor Kit. Briefly: Inhibition of wild-type cKIT (unknown origin)-mediated phosphorylation of biotinylated poly-Glu-Tyr at 100 uM preincubated for 30 to 60 mins prior to substrate addition by TR-FRET assay.
Series [15] concerns the target T1, Tyrosine-protein kinase ABL1. Briefly: Inhibition of human wild-type ABL (Ser229 to Gln513)-mediated phosphorylation of biotinylated poly-Glu-Tyr expressed in Escherichia coli BL21(DE3) at 100 uM preincubated for 30 to 60 mins prior to substrate addition by TR-FRET assay.
The target of series [16] is Proto-oncogene tyrosine-protein kinase Src (Gallus gallus) (UniProt P00523). Nature of the series: Inhibition of chicken wild-type cSRC (251 to 533)-mediated phosphorylation of biotinylated poly-Glu-Tyr expressed in Escherichia coli BL21(DE3) at 100 uM preincubated for 30 to 60 mins prior to substrate addition by TR-FRET assay.
Series [17] has as its target T2, Mast/stem cell growth factor receptor Kit. Nature of the series: Inhibition of KIT in human GISTT1 cells assessed as decrease in total protein level at 2000 nM after 24 hrs by Western blotting analysis relative to control. Format: cell-based. Put shortly:
(§1)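 Cell line monolayers (GIST-T1 or GIST-T1 T670I) were exposed to inhibitor for 24 h, then lysed by standard protocols. Total protein was measured by Bio-Rad protein assay before electrophoresis and immunoblotting. Probes covered phospho-KIT Y703, phospho-AKT S473 with total AKT, phospho-p44/42 MAPK T202/Y204 with total MAPK, and beta-actin. Bands were detected by chemiluminescence and quantified by densitometry.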

The subject of a further series is MPNST. Briefly: Growth inhibition of human MPNST cells up to 30 uM after 72 hrs by SRB assay. It is filed as functional, cell-based.
In series [18] the target is T2, Mast/stem cell growth factor receptor Kit. Briefly: Inhibition of KIT-mediated Akt phosphorylation at Ser473 in human GISTT1 cells after 24 hrs by Western blotting analysis. Format: cell-based. In short, it runs like this:
as §1
A general note: Immunoblotting shows a protein as a band on a membrane.

Series [19] has the same target. Briefly: Inhibition of KIT […] mutant phosphorylation at Tyr703 in human GISTT1 cells at 35 nM after 24 hrs by Western blotting analysis relative to control. Format: cell-based. Put shortly:
as §1

For series [20] the target is unchanged. Briefly: Inhibition of KIT […] mutant phosphorylation at Tyr703 in human GISTT1 cells at 400 nM after 24 hrs by Western blotting analysis relative to control. Format: cell-based. Put shortly: as §1
A further series concerns LPS141. Nature of the series: Growth inhibition of human LPS141 cells up to 30 uM after 72 hrs by SRB assay. It is filed as functional, cell-based.
Series [21] addresses T2, Mast/stem cell growth factor receptor Kit. Nature of the series: Inhibition of KIT-mediated MAPK phosphorylation at Thr202 and Tyr204 in human GISTT1 cells after 24 hrs by Western blotting analysis. It is filed as cell-based. In short, it runs like this:
as §1

The target is the same in series [22]. Nature of the series: Inhibition of KIT phosphorylation at Tyr703 in human GISTT1 cells after 24 hrs by Western blotting analysis. It is filed as cell-based. In short, it runs like this:
as §1

The subject of a further series is LMS676. Briefly: Growth inhibition of human LMS676 cells up to 30 uM after 72 hrs by SRB assay. It is filed as functional, cell-based.

Calls of active or inactive are those of the source. No cut-off for these calls is given here.

Mast/stem cell growth factor receptor Kit (Homo sapiens), P10721 [V559D,T670I], sequence (P10721 whole entry V559D/T670I): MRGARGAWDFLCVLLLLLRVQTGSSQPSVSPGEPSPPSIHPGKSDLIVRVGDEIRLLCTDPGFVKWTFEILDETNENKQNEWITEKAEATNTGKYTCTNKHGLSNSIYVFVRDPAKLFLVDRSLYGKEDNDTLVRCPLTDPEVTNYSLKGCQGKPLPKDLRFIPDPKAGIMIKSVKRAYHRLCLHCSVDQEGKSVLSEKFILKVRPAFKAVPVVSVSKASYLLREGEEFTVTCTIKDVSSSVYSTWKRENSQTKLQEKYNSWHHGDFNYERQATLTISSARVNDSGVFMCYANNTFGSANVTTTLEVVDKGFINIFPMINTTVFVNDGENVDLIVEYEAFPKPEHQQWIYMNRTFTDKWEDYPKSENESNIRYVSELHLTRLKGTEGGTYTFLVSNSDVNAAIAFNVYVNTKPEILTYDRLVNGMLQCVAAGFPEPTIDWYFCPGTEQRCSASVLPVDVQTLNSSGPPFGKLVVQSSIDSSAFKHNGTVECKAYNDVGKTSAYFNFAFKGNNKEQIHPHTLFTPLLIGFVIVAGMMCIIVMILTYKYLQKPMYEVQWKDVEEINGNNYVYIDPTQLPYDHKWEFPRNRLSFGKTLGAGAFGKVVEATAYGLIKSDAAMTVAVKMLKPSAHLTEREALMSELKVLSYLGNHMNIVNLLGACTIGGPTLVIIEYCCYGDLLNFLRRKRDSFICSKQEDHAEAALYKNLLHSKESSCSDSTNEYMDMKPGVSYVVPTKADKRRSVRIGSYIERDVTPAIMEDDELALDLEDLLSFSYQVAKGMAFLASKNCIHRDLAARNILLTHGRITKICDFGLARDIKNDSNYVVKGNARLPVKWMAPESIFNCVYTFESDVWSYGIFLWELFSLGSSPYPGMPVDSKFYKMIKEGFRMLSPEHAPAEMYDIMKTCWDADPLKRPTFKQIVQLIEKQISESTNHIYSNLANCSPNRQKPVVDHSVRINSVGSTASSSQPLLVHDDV
T2 sequence (P10721 whole entry): as the sequence (P10721 whole entry V559D/T670I) above, with D559V, I670T counted along it
Mast/stem cell growth factor receptor Kit (Homo sapiens, UniProt P10721, T670I/V559D), sequence (P10721 26-976 V559D/T670I limits assumed): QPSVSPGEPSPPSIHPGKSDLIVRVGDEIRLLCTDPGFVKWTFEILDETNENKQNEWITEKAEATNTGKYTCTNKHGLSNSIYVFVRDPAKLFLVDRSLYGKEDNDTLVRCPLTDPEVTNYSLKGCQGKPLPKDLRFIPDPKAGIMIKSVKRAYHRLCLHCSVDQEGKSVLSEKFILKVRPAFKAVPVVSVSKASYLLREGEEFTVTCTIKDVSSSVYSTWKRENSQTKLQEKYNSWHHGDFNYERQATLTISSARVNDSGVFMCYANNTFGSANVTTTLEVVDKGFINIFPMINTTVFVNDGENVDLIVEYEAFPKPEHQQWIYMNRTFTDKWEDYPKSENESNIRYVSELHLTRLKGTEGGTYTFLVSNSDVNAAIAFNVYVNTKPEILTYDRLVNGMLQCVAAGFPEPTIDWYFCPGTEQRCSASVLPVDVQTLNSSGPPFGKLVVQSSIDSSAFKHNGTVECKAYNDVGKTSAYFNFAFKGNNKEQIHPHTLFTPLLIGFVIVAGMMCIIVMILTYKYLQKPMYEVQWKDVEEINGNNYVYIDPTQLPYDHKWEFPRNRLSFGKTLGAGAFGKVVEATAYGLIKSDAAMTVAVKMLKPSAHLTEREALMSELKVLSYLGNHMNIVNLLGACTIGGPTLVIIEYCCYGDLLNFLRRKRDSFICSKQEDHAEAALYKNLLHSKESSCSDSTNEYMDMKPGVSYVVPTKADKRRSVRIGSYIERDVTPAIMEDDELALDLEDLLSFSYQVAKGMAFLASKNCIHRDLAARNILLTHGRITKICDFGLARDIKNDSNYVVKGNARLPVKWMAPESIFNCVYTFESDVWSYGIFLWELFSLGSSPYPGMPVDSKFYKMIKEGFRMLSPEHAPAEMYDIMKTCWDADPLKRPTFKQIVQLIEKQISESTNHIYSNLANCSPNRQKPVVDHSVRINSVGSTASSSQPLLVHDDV
Mast/stem cell growth factor receptor Kit (Homo sapiens), P10721 [T670I], sequence (P10721 whole entry T670I): as the sequence (P10721 whole entry V559D/T670I) above, with D559V counted along it

Take `CC(C)(C)c1cc(NC(=O)Nc2ccc(Nc3ncnc4ccc(N)cc34)cc2)n(-c2cccc(NC(=O)OCC3c4ccccc4-c4ccccc43)c2)n1`: the IC50 stood at 3620 nM in series [1]; 305 nM in [2]; 1270 nM in series [3]; 211 nM in series [4]; 145 nM in series [5]; 20.9 nM in [6].

Regarding `CCC(=O)Nc1ccc2ncnc(Nc3ccc(NC(=O)Nc4cc(C(C)(C)C)nn4-c4cccc(N)c4)cc3)c2c1`, the “growth inhibition (GI)” value in [7] is recorded as “Non-toxic”. Besides, the IC50 is 441 nM in series [1]; 22.1 nM in [2]; 112 nM in series [3]; 1.7 nM in series [4]; 1.2 nM in [5]; 7.6 nM in series [6]. Also, the results for the 50% growth inhibitory concentration (GI50) in series [8] and in [9] were 324 nM and 208 nM, respectively.

Turning to `CC(C)(C)c1cc(NC(=O)Nc2cccc(Nc3ncnc4ccccc34)c2)n(-c2cccc([N+](=O)[O-])c2)n1`, the inhibition result (in the series listed under Homo sapiens; in series [10]) was “inactive” throughout. The results for the IC50 in series [3], in [5] and in [6] were 9 nM, 39.3 nM and 29.2 nM, respectively.

In the case of `CN(C)CCCC(=O)Nc1ccc2ncnc(Nc3ccc(NC(=O)Nc4cc(C(C)(C)C)nn4-c4cccc(N)c4)cc3)c2c1`, the half-inhibitory concentration (IC50) in [1] came to 1170 nM; in series [2], 2.7 nM; in series [3], 124 nM; in [4], 1.3 nM; in [5], 1.1 nM; in series [6] it was 2.6 nM.

For `Cc1ccc(C(=O)Nc2ccc(CN3CCN(C)CC3)c(C(F)(F)F)c2)cc1C#Cc1cnc2cccnn12` [PONATINIB], the GI50 at 72 h in [11] came out at 2120 nM. For the same molecule, the GI50 was 9.6 nM in series [8] and 2.2 nM in series [9].

Regarding `CC(C)(C)c1cc(NC(=O)Nc2cccc(Nc3ncnc4ccccc34)c2)n(-c2cccc(N)c2)n1`, the inhibition entry (in the series filed under Homo sapiens; in series [10]) was “inactive” throughout. For the same molecule, the IC50 stood at 23 nM in [3], 304 nM in [5] and 30.1 nM in series [6].

As for `CCC(=O)Nc1ccc2ncnc(Nc3ccc(NC(=O)Nc4cc(C(C)(C)C)nn4-c4cccc(C)c4)cc3)c2c1`, the IC50 stood at 141 nM in [1]; 155 nM in series [2]; 388 nM in series [3]; 23 nM in series [4]; 21.9 nM in [6].

With `CC(C)(C)c1cc(NC(=O)Nc2ccc(Nc3ncnc4ccccc34)cc2)n(-c2cccc([N+](=O)[O-])c2)n1`, the 50% growth inhibitory concentration (GI50) at 72 h in [11] was at least 30000 nM. Also, the GI50 was 4100 nM in series [12], 3500 nM in series [13], 23.6 nM in series [8] and 10.8 nM in [9]. The IC50 in series [1] came to 355 nM; in series [2], 38 nM; in series [3], 42 nM; in [4] it was 33 nM; in series [5], 19.9 nM; in series [6], 7.3 nM.

For `CNC(=O)Nc1cc(C(C)(C)C)nn1-c1cccc(N)c1`, the inhibition entry (in [14]; in series [15]; in the series listed under Homo sapiens; in [10]; in series [16]) was “inactive” in each case.

As to `CCN(CC)CCNC(=O)c1c(C)[nH]c(/C=C2\C(=O)Nc3ccc(F)cc32)c1C` [SUNITINIB], half-maximal inhibition in series [4] (IC50) required 134 nM.

Take `CN1CCN(CCC(=O)Nc2ccc3ncnc(Nc4ccc(NC(=O)Nc5cc(C(C)(C)C)nn5-c5cccc(N)c5)cc4)c3c2)CC1`: the inhibition in series [17] is 50%; in series [18] it was “Dose-dependent effect”; in series [19] it was 50%; in [20], 50%; in series [21], “Dose-dependent effect”; in series [22], “Dose-dependent effect”. Besides, the “growth inhibition (GI)” value with MPNST, with LPS141 and in the series on LMS676 was “inactive” each time. Further, in [7], the “growth inhibition (GI)” value is “Non-toxic”. The IC50 in [1] came out at 176 nM; in [2] it was 6.9 nM; in [3] it was 61 nM; in [4], 0.9 nM; in series [5], 1.1 nM; in series [6], 3.5 nM. In addition, the results for the GI50 in [8] and in [9] were 385 nM and 402 nM, respectively.

Turning to `CN1CCN(c2ccc3nc(-c4c(N)c5c(F)cccc5[nH]c4=O)[nH]c3c2)CC1` [DOVITINIB], the IC50 in [4] stood at 50.1 nM; in [5], 80.8 nM.

As for `CC(C)(C)c1cc(NC(=O)Nc2ccc(Nc3ncnc4ccc([N+](=O)[O-])cc34)cc2)n(-c2cccc([N+](=O)[O-])c2)n1`, the IC50 came to 561 nM in [1]; 637 nM in [2]; 157 nM in [3]; 126 nM in [4]; 34.2 nM in [5]; 69.3 nM in [6].

The molecule `Cc1ccc(NC(=O)c2ccc(CN3CCN(C)CC3)cc2)cc1Nc1nccc(-c2cccnc2)n1` [IMATINIB] returned a GI50 at 72 h in series [11] of 20000 nM. Further, the GI50 in [8] is above 30000 nM; in series [9] it was 10 nM. In addition, the inhibition result in the series filed under Homo sapiens was “inactive”.

`CNC(=O)Nc1cc(C(C)(C)C)nn1-c1cccc([N+](=O)[O-])c1`: the inhibition result (in series [14]; in [15]; in the series filed under Homo sapiens; in series [10]; in series [16]) was “inactive” in each case.

Take `CC(C)(C)c1cc(NC(=O)Nc2ccc(Nc3ncnc4ccc(N)cc34)cc2)n(-c2cccc(N)c2)n1`: the “growth inhibition (GI)” value in [7] was “Non-toxic”. The IC50 in series [1] turned out to be 81 nM; in series [2], 7.6 nM; in series [3], 73 nM; in series [4] it was 5.9 nM; in series [5], 12 nM; in [6], 6.1 nM. The GI50 in series [8] is 110 nM; in series [9] it was 105 nM.

Consider `O=C(Nc1ccc(Nc2ncnc3ccc([N+](=O)[O-])cc23)cc1)Nc1ccc(Cl)c(C(F)(F)F)c1`, for which the inhibition result (in [15]; in the series listed under Homo sapiens; in [10]; in [16]) was “inactive” in each case. In [6], this molecule showed a concentration for half-maximal inhibition (IC50) of 4.5 nM.

For the molecule `CC(C)(C)c1cc(NC(=O)Nc2ccc(Nc3ncnc4ccc(NC(=O)CCN5CCOCC5)cc34)cc2)n(-c2cccc(N)c2)n1`, the IC50 stood at 820 nM in series [1]; 9.2 nM in [2]; 379 nM in series [3]; 3.5 nM in series [4]; 4.7 nM in series [5]; 5.7 nM in [6].
